Structures are written as SMILES. In brackets after ≈: the same amount, converted by molar mass. Some results are limits rather than exact numbers.

The subject of test [1] is Enterococcus faecalis. Put plainly: Antibacterial activity against Enterococcus faecalis CL8516 after 20 hrs by NCCLS method. It counts as functional. The note with it: CL8516, 20 h. An outline of the steps: (§1)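 Twofold serial broth dilution in cation-adjusted Mueller Hinton broth per NCCLS guidelines. Inoculum 10^5 CFU/mL, incubated at 37 °C for 20 h with compound in growth medium. MIC taken as the lowest concentration preventing visible growth.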

Test [2] relates to Staphylococcus aureus. Kind of test: Antibacterial activity against Staphylococcus aureus Lin after 20 hrs by NCCLS method in presence of 50 % serum. It counts as functional.
Test [3] relates to Staphylococcus aureus. Put plainly: Antibacterial activity against Staphylococcus aureus Smith after 20 hrs by NCCLS method. It counts as functional. The procedure, abridged:
as §1

Test [4] relates to Staphylococcus aureus. Put plainly: Antibacterial activity against Staphylococcus aureus expressing FabF antisense plasmid S1-1941 assessed as minimum concentration required to produce differential zone of clearance after 18 hrs by antisense two-plate differential sensitivity cellular assay relative to control. It counts as functional. The procedure, abridged:
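S. aureus RN450 carrying the fabF antisense plasmid S1–1941, plus a vector-only control strain, grown 18–20 h at 37 °C in LB with 34 µg/mL chloramphenicol. Seeded at 1:1000 of OD 3.0 into LB agar with 0.2% glucose and 15 µg/mL chloramphenicol; antisense plates also got 50 mM xylose. Samples added to agar wells, incubated 18 h at 37 °C, and zones measured. MDC was found by twofold serial dilution.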

A short description of test [5]: Inhibition of Staphylococcus aureus FAS2 assessed as 2-[14C]malonyl-CoA incorporation after 90 mins by scintillation counting. An outline of the steps:
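Partially purified S. aureus fatty-acid synthesis enzyme mix (1.26 µg) preincubated 20 min at room temperature with serially diluted compound. Buffer: 100 mM sodium phosphate pH 7.0, EDTA, NADPH, NADH, DTT, β-mercaptoethanol, 20 µM octanoyl-CoA (or lauroyl-CoA), 4% DMSO, 5 µM ACP. Started with 4 µM final [2-14C]malonyl-CoA, run 90 min at 37 °C, stopped with perchloric acid, and counted by scintillation on phospholipid-coated flash plates.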

In test [6] the test system is Bacillus subtilis. Kind of test: Antibacterial activity against Bacillus subtilis MB964 after 20 hrs by NCCLS method. It counts as functional. The note with it: MB964, 20 h. The procedure, abridged:
as §1

Test [7] relates to Haemophilus influenzae. Kind of test: Antibacterial activity against Haemophilus influenzae MSD2261 after 20 hrs by NCCLS method. It counts as functional. The note with it: MSD2261, 20 h. The procedure, abridged: as §1
In test [8] the test system is Escherichia coli. Put plainly: Antibacterial activity against wild type Escherichia coli MB2884 after 20 hrs by NCCLS method. It counts as functional. The note with it: MB2884, 20 h. An outline of the steps:
as §1

Test [9] deals with Escherichia coli. Put plainly: Antibacterial activity against envelope disrupted Escherichia coli MB5746 after 20 hrs by NCCLS method. It counts as functional. The note with it: MB5746, 20 h. The procedure, abridged: as §1
In test [10] the test system is Candida albicans. Kind of test: Antifungal activity against Candida albicans after 20 hrs by NCCLS method. It counts as functional. The procedure, abridged:
as §1

Test [11] deals with HeLa. Kind of test: Cytotoxicity against human HeLa cells by MTT assay. It counts as functional, cell-based. A general note: Tetrazolium assays rely on reduction of a dye to a coloured formazan, in cell work by metabolically active cells.

What is called IC50 is the midpoint of a concentration-inhibition curve. On to `C=C1[C@H]2CC[C@@]3(C=CC(=O)[C@@](C)(CCC(=O)Nc4c(O)ccc(C(=O)O)c4O)[C@@H]3C2)[C@H]1O` [PLATENCIN A3], for which the MIC in test [1] was 64 µg/mL (≈ 145 µM); in test [2], more than 64 µg/mL; in [3] it was 16 µg/mL (≈ 36.2 µM); in [6] it was 64 µg/mL (≈ 145 µM); in [7] it was 64 µg/mL (≈ 145 µM); in test [8] it was more than 64 µg/mL. Also, the results for the MIC in test [9] and in test [10] were 16 µg/mL (≈ 36.2 µM) and more than 64 µg/mL, respectively. The Activity in [4] worked out at 20 µg/mL. Also, the results for the IC50 in [5] and in test [11] were 7.1 µg/mL (≈ 16.1 µM) and more than 100 µM, respectively.
As for `C[C@@]1(O)C[C@@]23C=CC(=O)[C@@](C)(CCC(=O)Nc4c(O)ccc(C(=O)O)c4O)[C@@H]2C[C@@H]1CC3` [PLATENCIN A4], the MIC in [1], in test [2], in test [3], in [6], in test [7] and in test [8] was more than 64 µg/mL throughout. Further, the MIC in test [9] is 32 µg/mL (≈ 72.2 µM); in test [10], more than 64 µg/mL. In addition, the Activity in test [4] worked out at 100 µg/mL. Further, the IC50 in test [5] is 25.1 µg/mL (≈ 56.6 µM); in test [11] it was more than 100 µM.
For `C=C1C[C@@]23C=CC(=O)[C@@](C)(CCC(=O)Nc4c(O)ccc(C(=O)O)c4O)[C@@H]2C[C@@H]1CC3` [PLATENCIN], the MIC is 2 µg/mL (≈ 4.7 µM) in test [1]; 8 µg/mL in test [2]; 0.5 µg/mL (≈ 1.18 µM) in test [3]; 1 µg/mL (≈ 2.35 µM) in test [6]; 64 µg/mL (≈ 150 µM) in test [7]; more than 64 µg/mL in [8]. For the same compound, the MIC in test [9] is 2 µg/mL (≈ 4.7 µM); in [10], more than 64 µg/mL. Further, in [4], the Activity is 0.2 µg/mL. Also, the IC50 in [5] worked out at 12 µg/mL (≈ 28.2 µM); in [11] it was 86 µM.
